Assays:
[1] = target: T1, 17-beta-hydroxysteroid dehydrogenase type 3 (Homo sapiens) (UniProt P37058); test: Inhibition of 17beta-HSD3 (unknown origin) expressed in human LNCAP cells assessed as reduction in [14C]-testosterone formation from [14C]-4-androstene-3,17-dione at 0.1 uM measured after 1 hr relative to control; type: cell-based
T1 sequence (whole entry): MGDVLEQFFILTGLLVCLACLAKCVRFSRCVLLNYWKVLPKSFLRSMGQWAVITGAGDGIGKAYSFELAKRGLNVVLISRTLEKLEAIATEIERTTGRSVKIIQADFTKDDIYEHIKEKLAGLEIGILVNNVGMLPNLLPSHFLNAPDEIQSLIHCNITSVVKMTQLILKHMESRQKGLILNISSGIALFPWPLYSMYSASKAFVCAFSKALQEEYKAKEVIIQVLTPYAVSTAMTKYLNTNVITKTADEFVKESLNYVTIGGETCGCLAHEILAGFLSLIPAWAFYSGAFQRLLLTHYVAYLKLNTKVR
Summary of the method: (§1)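 LNCaP cells stably transfected with 17β-HSD3 were plated at 10,000 per well in hygromycin-free medium and grown 2 days. They were then given 15 nM [14C]-4-androstenedione plus inhibitor at 0.1, 0.5 or 1.0 µM (0.05% DMSO final) for 1 h. Steroids were ether-extracted, separated by TLC and quantified by radioimaging. Results are % inhibition of conversion to T.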

[2] = target: T1, 17-beta-hydroxysteroid dehydrogenase type 3 (Homo sapiens); test: Inhibition of 17beta-HSD3 (unknown origin) expressed in human LNCAP cells assessed as reduction in [14C]-testosterone formation from [14C]-4-androstene-3,17-dione at 0.5 uM measured after 1 hr relative to control; type: cell-based; summary of the method: as §1
[3] = target: T1, 17-beta-hydroxysteroid dehydrogenase type 3 (Homo sapiens); test: Inhibition of 17beta-HSD3 (unknown origin) expressed in human LNCAP cells assessed as reduction in [14C]-testosterone formation from [14C]-4-androstene-3,17-dione at 1 uM measured after 1 hr relative to control; type: cell-based; summary of the method: as §1
[4] = target: T2, 17-beta-hydroxysteroid dehydrogenase type 3 (Homo sapiens, UniProt P37058); test: Inhibition of 17beta-HSD3 (unknown origin) expressed in human LNCAP cells assessed as reduction in [14C]-testosterone formation from [14C]-4-androstene-3,17-dione measured after 1 hr; type: cell-based
T2 sequence (P37058 whole entry): T1 sequence (whole entry)
Summary of the method: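 Transfected LNCaP[17β-HSD3] cells were incubated 1 h with 15 nM [14C]-4-androstenedione and inhibitor at seven concentrations (0.001–5.0 µM; 0.05% DMSO). [14C]-T formation was measured by TLC and radioimaging. IC50 was obtained by curve fitting, averaging two independent experiments in triplicate.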

LAPC4 [5] = test: Androgenic activity in human LAPC4 cells expressing androgen receptor assessed as effect on cell proliferation at 0.1 uM supplemented with fresh medium containing compounds every 3 days for 7 days by MTS assay (reference value: 100%); type: ADME, cell-based; settings: lapc4, 168 h
Summary of the method: (§2)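 Androgen-dependent LAPC-4 cells were seeded at 5,000 per well in IMDM with 5% dextran-coated charcoal-treated FBS and pre-incubated 24 h at 37 °C, 5% CO2. Compounds were added from DMSO stock at 0.1, 0.5 and 1.0 µM, with 0.05% DMSO in controls. Incubation lasted 7 days, with a medium change at day 3. Growth was read by MTS (4 h, 490 nm) as % of untreated control (100%), in triplicate.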

LAPC4 [6] = test: Androgenic activity in human LAPC4 cells expressing androgen receptor assessed as effect on cell proliferation at 0.5 uM supplemented with fresh medium containing compounds every 3 days for 7 days by MTS assay (reference value: 100%); type: ADME, cell-based; settings: lapc4, 168 h; summary of the method: as §2
LAPC4 [7] = test: Androgenic activity in human LAPC4 cells expressing androgen receptor assessed as effect on cell proliferation at 1 uM supplemented with fresh medium containing compounds every 3 days for 7 days by MTS assay (reference value: 100%); type: ADME, cell-based; settings: lapc4, 168 h; summary of the method: as §2
[8] = Stability of the compound in human liver S9 fraction at 10 uM measured after 1 hr by NADPH by HPLC-MS analysis; type: ADME, subcellular; settings: s9, 1 h
Summary of the method: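 Substrate (10 µM) was incubated 1 h at 37 °C with 40 µg human liver S9 fraction in 50 mM Tris with 10 mM MgCl2, with or without 10 mM NADPH. The reaction was stopped with MeOH. Remaining parent was measured by HPLC-MS (UV 190 nm) as the AUC ratio with/without NADPH ×100. Values are the mean ± SD of four independent experiments.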

LAPC4 [9] = test: Antiproliferative activity against human LAPC4 cells expressing androgen receptor assessed as inhibition of cell proliferation supplemented with fresh medium containing compounds every 3 days for 7 days by MTS assay; type: functional, cell-based; summary of the method: as §2
[10] = Plasma concentration in mouse at 25 mg/kg, sc administered as single dose measured after 3 hrs by LC-MS/MS analysis; type: ADME, organism-based
Summary of the method: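 Female mice were fasted 8 h, then given a single 25 mg/kg subcutaneous dose in 0.1 mL of 0.4% aqueous methylcellulose with 8% DMSO. At 3 h, blood was taken by cardiac puncture into K-EDTA tubes (3 mice per group). Plasma was extracted and analysed by LC-MS/MS against a plasma calibration curve.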

LAPC4 [11] = test: Antiproliferative activity against human LAPC4 cells expressing androgen receptor assessed as inhibition of cell proliferation at 0.1 uM supplemented with fresh medium containing compounds every 3 days for 7 days by MTS assay relative to control; type: functional; summary of the method: as §2
LAPC4 [12] = test: Antiproliferative activity against human LAPC4 cells expressing androgen receptor assessed as inhibition of cell proliferation at 0.5 uM supplemented with fresh medium containing compounds every 3 days for 7 days by MTS assay relative to control; type: functional; summary of the method: as §2
LAPC4 [13] = test: Antiproliferative activity against human LAPC4 cells expressing androgen receptor assessed as inhibition of cell proliferation at 1 uM supplemented with fresh medium containing compounds every 3 days for 7 days by MTS assay relative to control; type: functional; summary of the method: as §2
PC-3 [14] = test: Antiproliferative activity against AR-deficient human PC3 cells assessed as reduction in cell proliferation at 0.1 uM measured after 3 days by MTS assay relative to control; type: functional; parameters: scale not given: the % may be the effect or the level left
Summary of the method: (§3)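 Androgen-independent PC-3 cells were plated at 3,000 per well in triplicate in RPMI-1640 with 10% FBS. Compounds were added at 0.1, 0.5 and 1.0 µM from DMSO stock, with 0.05% DMSO in controls, and incubated 3 days. Growth was read by MTS (4 h, 490 nm) and expressed as % of non-treated control (100%).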

PC-3 [15] = test: Antiproliferative activity against AR-deficient human PC3 cells assessed as reduction in cell proliferation at 0.5 uM measured after 3 days by MTS assay relative to control; type: functional; parameters: scale not given: the % may be the effect or the level left; summary of the method: as §3
PC-3 [16] = test: Antiproliferative activity against AR-deficient human PC3 cells assessed as reduction in cell proliferation at 1 uM measured after 3 days by MTS assay relative to control; type: functional; parameters: scale not given: the % may be the effect or the level left; summary of the method: as §3

Structure (SMILES) | inhibition [1] [%] | inhibition [2] [%] | inhibition [3] [%] | IC50 [4] [nM] | Activity (LAPC4 [5]) [%] | Activity (LAPC4 [6]) [%] | Activity (LAPC4 [7]) [%] | Stability [8] | inhibition (LAPC4 [9]) | concentration at 3 h [10] [ng/mL] | inhibition (INH) (LAPC4 [11]) [%] | inhibition (INH) (LAPC4 [12]) [%] | inhibition (INH) (LAPC4 [13]) [%] | Activity (PC-3 [14]) [%] | Activity (PC-3 [15]) [%] | Activity (PC-3 [16]) [%]
CC1CN(S(=O)(=O)c2ccccc2C(F)(F)F)C(C)CN1C[C@@]1(O)CC[C@H]2[C@@H](CC[C@@H]3[C@@H]2CC[C@]2(C)C(=O)CC[C@@H]32)C1 (some centres not stated) | 20 | 82 | 94 | 220 | 92.8 | 66.3 | 63.1 | Unstable | – | – | – | – | – | – | – | –
CC1CN(S(=O)(=O)c2ccccc2C(F)(F)F)C(C)CN1CC(O)c1ccc2c(c1)CC[C@@H]1[C@@H]2CC[C@]2(C)C(=O)CC[C@@H]12 (single isomer, unassigned; diastereomer B) | 84 | 98 | 100 | – | – | – | – | – | Dose-dependent effect | – | – | – | – | – | – | –
C#C[C@]1(O)CC[C@H]2[C@@H]3CC[C@H]4C[C@@](O)(CN5CC(C)N(S(=O)(=O)c6ccccc6C(F)(F)F)CC5C)CC[C@]4(C)[C@H]3CC[C@@]21C (some centres not stated) | 5 | 30 | 40 | – | 130.9 | 95.8 | 81.2 | – | – | – | – | – | – | – | – | –
CC(=O)[C@H]1CC[C@H]2[C@@H]3CC[C@H]4C[C@@](O)(CN5CC(C)N(S(=O)(=O)c6ccccc6C(F)(F)F)CC5C)CC[C@]4(C)[C@H]3CC[C@]12C (some centres not stated) | 10 | 30 | 42 | 2600 | 45.9 | 26.4 | 27.1 | Stable | – | – | – | – | – | – | – | –
CC1CN(S(=O)(=O)c2ccccc2C(F)(F)F)C(C)CN1C[C@@]1(O)CC[C@@]2(C)[C@@H](CC[C@@H]3[C@@H]2CC[C@]2(C)[C@@H](O)[C@H](F)C[C@@H]32)C1 (some centres not stated) | 12 | 58 | 70 | – | 153.6 | 149.7 | 142.4 | – | – | – | – | – | – | – | – | –
CO[C@H]1CC[C@H]2[C@@H]3CC[C@H]4C[C@@](O)(CN5CC(C)N(S(=O)(=O)c6ccccc6C(F)(F)F)CC5C)CC[C@]4(C)[C@H]3CC[C@]12C (some centres not stated) | 10 | 18 | 30 | – | – | – | – | – | – | – | – | – | – | – | – | –
CC1CN(S(=O)(=O)c2ccccc2C(F)(F)F)C(C)CN1C[C@@]1(O)CC[C@@]2(C)[C@@H](CC[C@@H]3[C@@H]2CC[C@]2(C)[C@@H](O)[C@H](O)C[C@@H]32)C1 (some centres not stated) | 20 | 48 | 55 | – | 90.8 | 54.1 | 43.8 | – | – | – | – | – | – | – | – | –
CC1CN(S(=O)(=O)c2ccccc2C(F)(F)F)C(C)CN1C[C@@]1(O)CC[C@@]2(C)[C@@H](CC[C@@H]3[C@@H]2CC[C@@]2(C)[C@H]3CC[C@@]23CO3)C1 (some centres not stated) | 5 | 10 | 20 | – | 92.6 | 61.2 | 49.3 | – | – | – | – | – | – | – | – | –
CC1CN(S(=O)(=O)c2ccccc2C(F)(F)F)C(C)CN1C[C@@]1(O)CC[C@@]2(C)[C@@H](CC[C@@H]3[C@@H]2CC[C@]2(C)[C@@H](O)CC[C@@H]32)C1 (some centres not stated) | 38 | 78 | 94 | 190 | 116.4 | 88.1 | 31.3 | – | – | – | – | – | – | – | – | –
CC1CN(S(=O)(=O)c2ccccc2C(F)(F)F)C(C)CN1CC(O)c1ccc2c(c1)CC[C@@H]1[C@@H]2CC[C@]2(C)C(=O)CC[C@@H]12 (single isomer, unassigned; diastereomer A) [listing 1 of 2 here] | 50 | 95 | 98 | – | – | – | – | – | – | – | – | – | – | – | – | –
CC1CN(S(=O)(=O)c2ccccc2C(F)(F)F)C(C)CN1CC(F)c1ccc2c(c1)CC[C@@H]1[C@@H]2CC[C@]2(C)C(=O)CC[C@@H]12 (mixture of isomers) | 30 | 80 | 90 | 250 | – | – | – | – | – | – | – | – | – | – | – | –
CC1CN(S(=O)(=O)c2ccccc2C(F)(F)F)C(C)CN1C[C@@]1(O)CC[C@@]2(C)[C@@H](CC[C@@H]3[C@@H]2CC[C@]2(C)/C(=N/O)CC[C@@H]32)C1 (some centres not stated) | 40 | 80 | 90 | 220 | – | – | – | Stable | Dose-dependent effect | 94.7 | -8 | 41 | 56 | 10 | 6 | 4
CC1CN(S(=O)(=O)c2ccccc2C(F)(F)F)C(C)CN1CC(O)c1ccc2c(c1)CC[C@@H]1[C@@H]2CC[C@]2(C)C(=O)CC[C@@H]12 (single isomer, unassigned; diastereomer A) [listing 2 of 2 here] | – | – | – | 140 | 115 | 94.9 | 81.9 | – | – | – | – | – | – | – | – | –
CC1CN(S(=O)(=O)c2ccccc2C(F)(F)F)C(C)CN1C[C@@]1(O)CC[C@@]2(C)[C@@H](CC[C@@H]3[C@@H]2CC[C@]2(C)C(=O)[C@H](F)C[C@@H]32)C1 (some centres not stated) | 22 | 75 | 90 | 200 | 147.7 | 134.2 | 126.6 | Stable | – | – | – | – | – | – | – | –
CC1CN(S(=O)(=O)c2ccccc2C(F)(F)F)C(C)CN1C[C@@]1(O)CC[C@@]2(C)[C@@H](CC[C@@H]3[C@@H]2CC[C@]2(C)C(=O)[C@H](O)C[C@@H]32)C1 (some centres not stated) | 0 | 60 | 80 | – | 114 | 83.1 | 69.3 | – | – | – | – | – | – | – | – | –
